The structures appear in SMILES notation. Bounds are passed on as bounds.

Consider 18 molecules from ChEMBL document CHEMBL2375225, “Structure-activity relationship of 5-chloro-2-methyl-3-(1,2,3,6-tetrahydropyridin-4-yl)-1H-indole analogues as 5-HT(6) receptor agonists” (Eur J Med Chem, 2013).

Experiment [1] addresses T1, 5-hydroxytryptamine receptor 2C (Homo sapiens, UniProt P28335).
T1 sequence (P28335 whole entry): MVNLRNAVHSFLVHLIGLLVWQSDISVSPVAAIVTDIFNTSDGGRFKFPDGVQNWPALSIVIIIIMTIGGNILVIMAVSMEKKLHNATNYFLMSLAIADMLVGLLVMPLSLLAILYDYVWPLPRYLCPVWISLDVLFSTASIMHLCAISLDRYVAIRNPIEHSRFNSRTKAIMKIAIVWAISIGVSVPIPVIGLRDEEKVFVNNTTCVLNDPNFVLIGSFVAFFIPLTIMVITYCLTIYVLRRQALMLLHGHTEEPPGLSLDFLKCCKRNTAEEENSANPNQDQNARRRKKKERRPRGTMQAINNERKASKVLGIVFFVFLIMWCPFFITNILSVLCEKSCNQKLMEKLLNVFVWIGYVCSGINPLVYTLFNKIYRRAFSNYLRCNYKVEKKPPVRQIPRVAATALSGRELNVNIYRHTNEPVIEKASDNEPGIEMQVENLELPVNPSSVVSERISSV
In words: Displacement of [3H]-mesulergine from human 5HT2C receptor.

For experiment [2], the target named is T2, 5-hydroxytryptamine receptor 1A (Rattus norvegicus, UniProt P19327).
T2 sequence (P19327 whole entry): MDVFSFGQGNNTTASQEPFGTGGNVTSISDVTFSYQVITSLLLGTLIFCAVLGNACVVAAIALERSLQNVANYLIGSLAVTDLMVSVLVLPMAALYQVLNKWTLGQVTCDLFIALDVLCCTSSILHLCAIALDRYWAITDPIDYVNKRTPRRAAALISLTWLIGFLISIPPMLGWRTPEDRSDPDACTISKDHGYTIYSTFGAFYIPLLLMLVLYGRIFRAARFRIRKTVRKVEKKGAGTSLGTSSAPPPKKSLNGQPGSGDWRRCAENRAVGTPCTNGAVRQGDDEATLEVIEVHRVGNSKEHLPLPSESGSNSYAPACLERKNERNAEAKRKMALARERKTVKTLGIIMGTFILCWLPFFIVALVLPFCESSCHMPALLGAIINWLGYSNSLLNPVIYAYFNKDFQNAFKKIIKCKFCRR
In words: Displacement of [3H]-8-OH-DPAT from rat 5HT1A receptor. In general terms: In a radioligand displacement assay an active substance lowers the binding of a labelled ligand.

Experiment [3] addresses T3, 5-hydroxytryptamine receptor 6 (Homo sapiens, UniProt P50406). In words: Partial agonist activity at human 5HT6 receptor expressed in BHK cells assessed as stimulation of cAMP production after 45 minutes relative to control. Type of experiment: functional, cell-based. The procedure, abridged:
(§1)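 BHK cells stably transfected with the human 5-HT6 receptor, grown in MEM-α with 10% dialysed heat-inactivated FCS at 37 °C under 5% CO2. Cells were detached with 5 mM EDTA in PBS, seeded at 10,000 cells/well and left to adhere ≥12 h. They were then washed and placed in serum-free MEM-α, exposed to compound for 45 min, washed with PBS, and intracellular cAMP measured by enzyme immunoassay.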

The target in experiment [4] is T3, 5-hydroxytryptamine receptor 6. In words: Displacement of [3H]LSD from human 5HT6 receptor expressed in HEK cell membranes after 1 hr by liquid scintillation counting analysis. The arrangement: species or system HEK293. The essentials:
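Compounds were made up as 1 mM DMSO stocks and diluted in 20 mM HEPES, 0.1% ascorbic acid, pH 7.4. They were incubated 1 h at 37 °C with [3H]LSD (1 nM final) and membranes (23 µg protein) from HEK cells expressing human 5-HT6. Binding was stopped by filtration through GF/B filters presoaked in 0.1% polyethyleneimine, with three buffer washes, then counted by liquid scintillation. Single determination.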

For experiment [5], the target named is Sodium-dependent serotonin transporter (Rattus norvegicus, UniProt P31652). The experiment in a line: Displacement of [3H]-5-HT from rat SERT.
Sequence of Sodium-dependent serotonin transporter (P31652 whole entry): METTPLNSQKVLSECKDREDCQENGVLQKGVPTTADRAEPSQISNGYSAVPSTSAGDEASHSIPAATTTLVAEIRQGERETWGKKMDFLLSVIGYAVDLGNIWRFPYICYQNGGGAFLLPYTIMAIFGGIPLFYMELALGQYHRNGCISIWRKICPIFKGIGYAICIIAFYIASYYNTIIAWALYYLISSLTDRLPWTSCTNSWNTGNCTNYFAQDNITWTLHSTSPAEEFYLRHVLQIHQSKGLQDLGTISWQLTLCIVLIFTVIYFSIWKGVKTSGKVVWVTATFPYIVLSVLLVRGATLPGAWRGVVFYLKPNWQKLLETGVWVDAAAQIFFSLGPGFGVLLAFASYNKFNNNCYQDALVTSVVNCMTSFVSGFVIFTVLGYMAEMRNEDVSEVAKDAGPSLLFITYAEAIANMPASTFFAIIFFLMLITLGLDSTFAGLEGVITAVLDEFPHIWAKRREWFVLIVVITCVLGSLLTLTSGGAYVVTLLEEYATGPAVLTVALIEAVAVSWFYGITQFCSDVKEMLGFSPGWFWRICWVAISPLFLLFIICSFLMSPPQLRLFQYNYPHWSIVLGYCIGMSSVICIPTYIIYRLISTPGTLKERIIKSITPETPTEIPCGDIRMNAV
The target in experiment [6] is T3, 5-hydroxytryptamine receptor 6. In words: Partial agonist activity at human 5HT6 receptor expressed in BHK cells assessed as stimulation of cAMP production after 45 minutes. The format is functional, cell-based. The essentials:
as §1
For orientation: Changes in cAMP serve as a functional read-out for many G protein-coupled receptors.

Experiment [7] concerns the target 5-hydroxytryptamine receptor 4 (Cavia porcellus, UniProt O70528). The experiment in a line: Displacement of [3H]-GR113808 from guinea pig 5HT4 receptor.
A short description of experiment [8]: Displacement of [3H]-5-HT from calf 5HT1D receptor. Also noted: species or system Bos taurus.
Experiment [9] deals with 5-hydroxytryptamine receptor 7 (Homo sapiens, UniProt P34969). In words: Displacement of [3H]LSD from human 5HT7 receptor.
Sequence of 5-hydroxytryptamine receptor 7 (P34969 whole entry): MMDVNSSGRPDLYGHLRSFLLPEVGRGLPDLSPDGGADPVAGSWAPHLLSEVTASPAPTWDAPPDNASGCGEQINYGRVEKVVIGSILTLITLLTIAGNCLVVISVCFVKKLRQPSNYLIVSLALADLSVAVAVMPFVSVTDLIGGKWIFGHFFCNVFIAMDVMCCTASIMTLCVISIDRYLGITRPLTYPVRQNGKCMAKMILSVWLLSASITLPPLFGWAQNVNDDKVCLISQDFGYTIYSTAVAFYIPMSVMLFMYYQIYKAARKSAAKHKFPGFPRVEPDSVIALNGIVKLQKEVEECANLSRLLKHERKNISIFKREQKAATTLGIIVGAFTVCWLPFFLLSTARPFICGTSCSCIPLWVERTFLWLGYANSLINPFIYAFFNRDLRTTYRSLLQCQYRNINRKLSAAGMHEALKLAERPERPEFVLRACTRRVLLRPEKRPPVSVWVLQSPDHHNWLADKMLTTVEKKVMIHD
Experiment [10] deals with 5-hydroxytryptamine receptor 1B (Rattus norvegicus, UniProt P28564). In words: Displacement of [125I]-iodocyanopindolol from rat 5HT1B receptor.
Sequence of 5-hydroxytryptamine receptor 1B (P28564 whole entry): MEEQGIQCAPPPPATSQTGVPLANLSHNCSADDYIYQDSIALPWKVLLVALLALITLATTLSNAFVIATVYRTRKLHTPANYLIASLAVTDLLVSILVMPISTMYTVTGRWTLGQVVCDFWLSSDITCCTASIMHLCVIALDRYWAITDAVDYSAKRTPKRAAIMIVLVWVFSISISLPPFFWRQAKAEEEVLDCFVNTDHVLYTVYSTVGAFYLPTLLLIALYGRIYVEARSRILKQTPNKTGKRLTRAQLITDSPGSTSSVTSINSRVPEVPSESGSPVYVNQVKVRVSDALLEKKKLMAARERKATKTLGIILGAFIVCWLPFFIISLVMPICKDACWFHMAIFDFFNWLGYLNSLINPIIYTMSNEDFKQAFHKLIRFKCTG
Experiment [11] deals with 5-hydroxytryptamine receptor 2A (Homo sapiens, UniProt P28223). The experiment in a line: Displacement of [3H]-ketanserin from human 5HT2A receptor.
Sequence of 5-hydroxytryptamine receptor 2A (P28223 whole entry): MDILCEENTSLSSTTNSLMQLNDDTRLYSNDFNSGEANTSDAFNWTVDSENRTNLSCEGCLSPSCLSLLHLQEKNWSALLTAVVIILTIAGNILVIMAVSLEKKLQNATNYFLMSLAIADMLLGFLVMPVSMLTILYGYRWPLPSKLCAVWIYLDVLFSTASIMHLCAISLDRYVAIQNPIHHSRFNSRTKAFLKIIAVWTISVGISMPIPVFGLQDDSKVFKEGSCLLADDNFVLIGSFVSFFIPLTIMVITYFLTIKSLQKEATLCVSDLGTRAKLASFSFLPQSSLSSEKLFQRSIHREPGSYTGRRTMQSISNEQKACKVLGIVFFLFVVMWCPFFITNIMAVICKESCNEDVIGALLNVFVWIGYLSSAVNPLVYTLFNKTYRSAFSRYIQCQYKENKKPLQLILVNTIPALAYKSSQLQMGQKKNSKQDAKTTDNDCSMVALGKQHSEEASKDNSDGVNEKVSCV
Experiment [12] is described as follows: Displacement of [3H]-GR65630 from 5HT3 receptor in rat/mouse NG108 cells. The format is cell-based.
Experiment [13] concerns the target T3, 5-hydroxytryptamine receptor 6. The experiment in a line: Antagonist activity at human 5HT6 receptor expressed in human HeLa cells assessed as inhibition of 5HT-induced cAMP accumulation relative to control. The format is functional, cell-based. The arrangement: scale not given: the % may be the effect or the level left.
Experiment [14] has the same target. In words: Displacement of [3H]LSD from human 5HT6 receptor expressed in CHO cell membranes after 1 hr by liquid scintillation counting analysis.
Experiment [15] has the same target. In words: Agonist activity at human 5HT6 receptor expressed in BHK cells assessed as stimulation of cAMP production after 45 minutes relative to control. The format is functional, cell-based. The essentials: as §1
Experiment [16] has the same target. The experiment in a line: Agonist activity at human 5HT6 receptor expressed in BHK cells assessed as stimulation of cAMP production after 45 minutes. The format is functional, cell-based. The essentials: as §1

T3 sequence (P50406 whole entry): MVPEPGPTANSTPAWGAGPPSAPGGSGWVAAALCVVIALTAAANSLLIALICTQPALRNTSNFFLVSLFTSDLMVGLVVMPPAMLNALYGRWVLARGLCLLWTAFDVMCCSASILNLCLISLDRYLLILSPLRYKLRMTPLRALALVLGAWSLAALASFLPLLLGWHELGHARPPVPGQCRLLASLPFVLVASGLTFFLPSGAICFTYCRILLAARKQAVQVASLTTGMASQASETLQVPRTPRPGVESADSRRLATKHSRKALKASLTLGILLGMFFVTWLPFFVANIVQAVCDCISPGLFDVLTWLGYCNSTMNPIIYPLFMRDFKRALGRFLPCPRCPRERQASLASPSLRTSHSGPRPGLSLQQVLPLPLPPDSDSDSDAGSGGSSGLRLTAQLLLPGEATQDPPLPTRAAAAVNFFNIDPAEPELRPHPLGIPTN
Sequence of 5-hydroxytryptamine receptor 4 (O70528 whole entry): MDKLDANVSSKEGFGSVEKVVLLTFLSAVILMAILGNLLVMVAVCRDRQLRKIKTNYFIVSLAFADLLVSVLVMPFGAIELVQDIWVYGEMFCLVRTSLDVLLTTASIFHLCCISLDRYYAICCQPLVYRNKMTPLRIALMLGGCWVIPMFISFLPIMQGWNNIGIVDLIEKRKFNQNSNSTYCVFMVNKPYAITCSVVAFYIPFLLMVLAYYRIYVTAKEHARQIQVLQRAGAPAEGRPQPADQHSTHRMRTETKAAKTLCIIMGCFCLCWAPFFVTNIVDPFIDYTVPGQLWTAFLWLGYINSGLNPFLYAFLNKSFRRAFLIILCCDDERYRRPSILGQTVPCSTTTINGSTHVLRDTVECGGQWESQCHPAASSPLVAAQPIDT

A word on the IC50: it is the point on the concentration scale where inhibition reaches its midpoint. Usually EC50 stands for the concentration needed to bring the measured effect to its halfway point. As for `Cc1[nH]c2ccccc2c1C1=CCNCC1`, the IC50 in experiment [1] was 2900 nM; in [2], 5700 nM; in [4] it was 200 nM; in experiment [5] it was above 1000 nM; in [7], 1000 nM; in [8], 1200 nM. Besides, the half-inhibitory concentration (IC50) in experiment [9] was above 1000 nM; in experiment [10], 890 nM; in experiment [11] it was 1500 nM; in [12], 2300 nM. The Activity in experiment [3] was 78%. The EC50 in [6] turned out to be 1100 nM.

Regarding `Cc1c(C2=CCNCC2)c2cc(Cl)ccc2n1S(=O)(=O)c1ccccc1`, the Activity in experiment [13] was 0%. This molecule yielded an IC50 in [14] of 2 nM.

For `Cc1[nH]c2ccc(Br)cc2c1C1=CCNCC1`, the Activity in experiment [15] was 100%. For the same molecule, the 50% inhibitory concentration (IC50) in experiment [1] is 420 nM; in experiment [2], 660 nM; in experiment [4], 10 nM; in experiment [5], 4800 nM; in experiment [8] it was 130 nM; in [9], 480 nM. The values for the IC50 in experiment [10] and in [11] were 75 nM and 400 nM, respectively. In experiment [16], the EC50 stood at 2.7 nM.

With `Cc1[nH]c2ccc(F)cc2c1C1=CCNCC1`, the Activity in [15] stood at 100%. The IC50 in [1] was 700 nM; in [2], above 1000 nM; in experiment [4], 30 nM; in experiment [5] it was 1900 nM; in experiment [8] it was 160 nM; in experiment [9] it was 3100 nM. For the same molecule, the results for the IC50 in experiment [10] and in experiment [11] were 200 nM and 950 nM, respectively. For the same molecule, in [16], the EC50 was 5.3 nM.

As to `Cc1[nH]c2ccc(Oc3ccccc3[N+](=O)[O-])cc2c1C1=CCNCC1`, the IC50 in [4] is 9 nM.

Turning to `Cc1[nH]c2ccc(-c3ccsc3)cc2c1C1=CCNCC1`, the IC50 in [1] is above 1000 nM; in [2], above 1000 nM; in experiment [4], 700 nM; in [5], above 1000 nM; in experiment [8], 33 nM; in [9], 690 nM. Further, the half-maximal inhibitory concentration (IC50) is 12 nM in [10] and above 1000 nM in [11].

Regarding `Cc1[nH]c2ccc(-c3ccccc3)cc2c1C1=CCNCC1`, the IC50 in experiment [1] is above 1000 nM; in [2], above 1000 nM; in experiment [4] it was 1000 nM; in experiment [5], above 1000 nM; in experiment [8] it was 390 nM; in experiment [9] it was 3700 nM. Besides, the IC50 in experiment [10] is 140 nM; in experiment [11] it was above 1000 nM.

With `CCn1c(C)c(C2=CCNCC2)c2cc(Cl)ccc21`, the IC50 in experiment [4] was found to be 100 nM.

`CCCn1c(C)c(C2=CCNCC2)c2cc(Cl)ccc21`: in [4], the IC50 came out at 80 nM.

Take `C1=C(c2c(-c3ccccc3)[nH]c3ccccc23)CCNC1`: the IC50 in [1] was 100 nM; in experiment [2], above 1000 nM; in experiment [8], above 1000 nM; in [10], above 1000 nM; in experiment [11] it was 50 nM; in experiment [12], 270 nM.

Consider `Cc1[nH]c2ccc(NS(=O)(=O)c3ccccc3)cc2c1C1=CCNCC1`, for which the IC50 in [14] came to 29 nM. The Activity in experiment [3] was found to be 60%. In experiment [6], the EC50 worked out at 21 nM.

On to `COc1ccc2[nH]cc(C3=CCNCC3)c2c1` [RU-24969], for which the IC50 in experiment [8] is 20 nM; in experiment [10] it was 6 nM; in experiment [12], above 1000 nM.

In [4], `Cc1c(C2=CCNCC2)c2cc(Cl)ccc2n1C` displayed an IC50 of 40 nM.

`Cc1[nH]c2ccc(OC(C)C)cc2c1C1=CCNCC1` registered an IC50 in [4] of 100 nM.

In the case of `Cc1[nH]c2ccc([N+](=O)[O-])cc2c1C1=CCNCC1`, the IC50 is above 1000 nM in [1]; 890 nM in [2]; 10 nM in experiment [4]; above 1000 nM in experiment [5]; 310 nM in [8]; above 1000 nM in experiment [9]. Further, the IC50 in experiment [10] came out at 570 nM; in experiment [11], 1000 nM. Also, in experiment [3], the Activity is 28%. Moreover, in experiment [6], the EC50 was 32 nM.

`CSc1ccc2[nH]c(C)c(C3=CCNCC3)c2c1`: in experiment [3], the Activity turned out to be 58%. The molecule also had an IC50 in experiment [4] of 20 nM. Also, the EC50 in [6] is 6.6 nM.

As for `N#Cc1ccc2[nH]cc(C3=CCNCC3)c2c1`, the Activity in [3] worked out at 44%. This molecule displayed an IC50 in experiment [4] of 20 nM. Also, the half-maximal effective concentration (EC50) in experiment [6] amounted to 130 nM.

As to `Cc1[nH]c2ccc(OS(=O)(=O)C(F)(F)F)cc2c1C1=CCNCC1`, the IC50 in [1] is 990 nM; in experiment [2], above 1000 nM; in [4], 50 nM; in experiment [5], above 1000 nM; in experiment [8], 35 nM; in [9], 1800 nM. For the same molecule, the IC50 in [10] is 29 nM; in experiment [11] it was above 1000 nM. The Activity in experiment [3] turned out to be 65%. Moreover, the EC50 in [6] stood at 32 nM.
